Bioassay records deposited in PubChem BioAssay by Broad Institute.
dFosB activator: enhances mouse delta FosB homodimer DNA binding; purified delta FosB, TAMRA-CDK5 oligo fluorescence polarization; percent of positive-control signal above neutral wells; AID 493131; hit rate 0.99% among 340,000; activation, % at 25 µM; P13346;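 active = mean activation above about 17%, with every replicate also reaching it, limit read from the data, passing the limit was not always enough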
Target sequence (P13346 whole entry, looked up): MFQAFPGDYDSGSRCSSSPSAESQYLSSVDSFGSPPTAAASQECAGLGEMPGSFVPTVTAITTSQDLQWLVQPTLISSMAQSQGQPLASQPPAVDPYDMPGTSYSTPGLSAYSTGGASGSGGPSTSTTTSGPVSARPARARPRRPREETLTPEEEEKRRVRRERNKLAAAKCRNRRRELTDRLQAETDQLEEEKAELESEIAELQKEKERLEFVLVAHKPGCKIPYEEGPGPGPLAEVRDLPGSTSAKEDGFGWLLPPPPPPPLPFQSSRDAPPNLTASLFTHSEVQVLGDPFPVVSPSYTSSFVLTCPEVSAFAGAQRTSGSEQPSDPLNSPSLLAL
SR-BI HDL uptake: inhibitors of mouse SR-BI mediated HDL lipid uptake; inhibition, % at 12.5 µM; ldlA[mSR-BI] CHO cells, DiI-HDL uptake fluorescence, 3 h; Q61009; hit rate 0.96% among 320,000;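 active = mean replicate inhibition of at least 70% and a set share of replicates each scoring 70 or more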
Ecoli rRNA inh: inhibits bacterial ribosomal RNA function over humanized ribosomes. hit rate 1.6% among 350,000. E. coli WT GFP vs humanized-ribosome RFP mutants, fluorescence, 24 h; hits give low values; DMSO median 0, no signal -100. GFP signal change (wild-type ribosome), % (test concentration not listed);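 active = significant combined selectivity score with lowered wild-type GFP, culture density cut under 30%, mutant RFP and density less affected; inactive = any of these conditions unmet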
XiGFP reactiv: reactivates the inactive X chromosome in mouse fibroblasts; AID 743238; activation, % at 7.58 µM; hit rate 0.055% among 360,000; XiGFP mouse fibroblasts, % GFP-positive cells imaging, 3 d; cells co-treated with 5-aza-dC sensitizer; scaled so ellipticine positive control = 100%;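 active = mean normalized replicate activation at least 10% and every replicate at or above 10%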
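Schedule: 3 d treatment, 15 min room-temperature fixation; system: 68-5-11 XiGFP fibroblast line; buffer or medium: DMEM plus 5-aza-dC sensitizer; control set: ellipticine 6 µM positive control; compound: one concentration, pinned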
PvdQ inh: blocks Pseudomonas aeruginosa PvdQ acylase activity. inhibition, % at 10 µM. purified PvdQ acylase, fluorescence plate reader. AID 488965. hit rate 0.063% among 340,000; in the data active = inhibition above about 30%, passing the limit was not always enough
SR-BI uptake up: SR-BI HDL lipid transfer activation. CHO ldlA[mSR-BI] cells, DiI-HDL uptake fluorescence, 3 h; 100 = double the neutral-control signal. hit rate 0.096% among 320,000. activation, % at 12.5 µM;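 active = mean replicate activation of at least 60% and every replicate at or above 60%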
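Assay system: CHO ldlA[mSR-BI] cells, LDL receptor-null, SR-BI overexpressing; medium: Ham's F12 with 0.5% BSA, HEPES 25 mM, pH 7.4; also added: DiI-HDL 10 µg/mL; timing: 3 h uptake period with compound, 37 °C; signal: DiI fluorescence, bottom read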
A number is an active result; - = inactive; . = no result given. Only some compounds are listed: those with a hit (about 2.6% of all), similar ones and a draw of the others.

SMILES	dFosB activator	SR-BI HDL uptake	Ecoli rRNA inh	XiGFP reactiv	PvdQ inh	SR-BI uptake up
COc1cccc(NC(=O)C(=O)c2cn(CC(=O)N3CCCC3)c3ccccc23)c1	-	75.0	-	-	-	-
COc1ccc(NC(=O)CCc2ccccc2)cc1S(=O)(=O)N1CCCCC1	-	-	.	140.7	-	-
COc1ccc(NC(=O)Nc2ccc(C)cc2Br)c(OC)c1	-	-	-	-	-	-
COc1ccc(-c2csc(CCn3nc(C)cc3C)n2)cc1OC	-	-	-	-	-	-
O=C(/C=C/c1ccccc1)Nc1cccnc1Oc1ccccc1F	-	-	-16.4	-	-	-
O=C(Nc1ccccc1)N1CCCCN2[C@H](CO)[C@@H](c3ccc(Br)cc3)[C@@H]2C1	.	.	-	-	.	.
O=C(CCc1ccccc1)NNC(=O)c1cc(Cl)ccc1O	-	115.4	-	-	-	-
CC(SCc1ccccc1)C(=O)Nc1ccc2c(c1)OCO2 (stereo unspecified)	-	-	.	.	-	-
COc1ccc(C2C(C#N)=C(N)Oc3cc(O)ccc32)cc1C (stereo unspecified)	-	81	-	-	-	-
C/C(=N\NC(N)=S)C1(C)CCCCC1	-	77.9	-	-	-	-
COc1ccccc1NC(=O)N1CC(=O)N2[C@@H](CO)[C@@H](c3ccc(C#CC(C)C)cc3)[C@@H]2C1	.	.	-	-	.	.
CCCCSc1nc2c(cnn2-c2ccccc2)c(=O)n1N	-	-	-	-	-	-
Cn1c(=O)c2c(nc(N3CCN(Cc4ccccc4)CC3)n2CC(=O)c2ccccc2)n(C)c1=O	-	-	.	.	-	-
Cn1cc(Br)c(C(=O)Nc2sc3c(c2C(N)=O)CCCC3)n1	-	.	-	-	-	.
CC(C)C#Cc1ccc([C@@H]2[C@H](CO)N3CCCCN(S(=O)(=O)Cc4ccccc4)C[C@@H]23)cc1	.	.	-42.4	-	.	.
Cc1nnsc1-c1nc2ccccc2n1C(CCc1ccccc1)c1nc2ccccc2[nH]1 (stereo unspecified)	.	.	-	-	.	.
O=C(O)c1cccc(NN=C2c3ccccc3-c3ccccc32)c1	-	-	-52.6	-	-	-
O=C(CCCCCn1c(=S)[nH]c2ccc(Br)cc2c1=O)NCC1CCCO1 (stereo unspecified)	-	-	.	.	-	-
CC1(c2ccc(Cl)cc2)NC(=O)N(CC(=O)Nc2ccc(N3CCCCC3)cc2)C1=O (stereo unspecified)	-	-	-	-	-	-
O=C(N[C@H]1CC[C@@H](CC(=O)N2CCCCC2)O[C@H]1CO)c1ccccn1	.	.	-	-	.	.
O=C(CSc1nnnn1C1CCCCC1)NCCc1ccccc1	-	-	-28.0	.	-	-
Cc1ccc(NC(=O)c2ncn(CCCN(CCCn3cnc(C(=O)Nc4ccc(C)c(C)c4)n3)Cc3ccc4[nH]ccc4c3)n2)cc1C	77	-	-	-	-	-
O=C(/C=C\c1ccco1)Nc1nc(-c2ccccc2)cs1	-	-	-	-	-	-
CCCCNC(=O)c1cc2c(C)cc(C)cc2[nH]1	-	-	-22	-	-	-
c1ccc(CC2CCN(c3nnnn3-c3ccccc3)CC2)cc1	-	-	.	.	-	-
SMILES	dFosB activator	SR-BI HDL uptake	Ecoli rRNA inh	XiGFP reactiv	PvdQ inh	SR-BI uptake up
O=C(C=Cc1cccc(O)c1)c1ccccc1O	-	-	-	-	-	-
CC1CCc2c(sc3ncnc(NCCCOC(C)C)c23)C1 (stereo unspecified)	-	75.4	.	.	-	-
CC/C(=N/NC(=O)c1ccccc1O)c1c(C)[nH]n(-c2ccccc2)c1=O	-	137.0	-	-	-	-
CCOc1ccc(CCNC(=O)CCc2nc(-c3ccc(C)cc3)no2)cc1OCC	-	-	.	.	-	-
CCOc1ccc(N/C=C/C(=O)c2ccc(OC)c(OC)c2)cc1	-	-	-	-	-	-
COC(=O)[C@H](Cc1c[nH]c2ccccc12)NCc1cccc(B(O)O)c1	-	-	-24	-	-	-
Oc1ccc(Cl)cc1C1=NNC(c2ccc(Cl)cc2)C1 (stereo unspecified)	-	84	-	-	-	-
CC(NC(=O)C1CCCN1S(=O)(=O)c1ccc2c(c1)n(C)c(=O)c(=O)n2C)c1ccccc1 (stereo unspecified)	-	-	-	-	-	-
COC(=O)c1ccccc1NC(=O)c1ccc2c(c1)CC(C)O2 (stereo unspecified)	-	-	-29.1	-	-	-
CCOC(=O)c1cnc2cc(-c3ccc(Cl)cc3)nn2c1N	-	86.4	-	.	-	-
Cc1ccc(SCCc2cc[n+](CC(=O)c3ccccc3)cc2)cc1	-	-	-	-	-	-
COc1ccc(Br)cc1C(=O)Nc1ccc(N2CCN(S(C)(=O)=O)CC2)cc1	-	.	.	.	-	.
CCNc1nc(NCC)nc(-n2nc(C)cc2C)n1	-	-	-42.5	.	-	-
CCN(c1ccccc1)S(=O)(=O)c1cccc(C(=O)NCc2ccccn2)c1	-	-	-	-	-	-
CCOC(=O)N1CCN(S(=O)(=O)c2ccc(C(=O)NNc3nc4cc(C)cc(C)c4s3)cc2)CC1	-	121	.	.	-	-
NC(=O)c1cc([N+](=O)[O-])ccc1NCc1cnccn1	-	-	-	-	-	-
Cc1noc(/C=C/c2ccco2)c1S(=O)(=O)N1CCC(C(=O)NC(C)c2ccccc2)CC1 (stereo unspecified)	-	81.4	-	-	-	-
CCOc1ccccc1NC(=O)C1Cc2ccccc2CN1S(C)(=O)=O (stereo unspecified)	-	-	.	.	-	-
CCCc1ccc(-c2cc(C(=O)N/N=C/c3ccc([N+](=O)[O-])o3)c3ccccc3n2)cc1	-	95.0	.	.	-	-
O=C(O)c1cc(-c2ccccc2)n(-c2ccccc2)n1	-	-	.	.	-	.
CC1(C)CCN2CCC(C)(C)c3c(O)ccc1c32	-	-	-	80.1	-	-
COC(=O)c1ccc(NC(=O)COC(=O)C2CCC2)cc1	-	-	-	-	-	-
Cc1ccc(NS(=O)(=O)c2ccc(-c3csc(C)n3)s2)c(C)c1	-	-	-38	-	-	-
CCOc1cccc2sc(Nc3nc4ccc(NC(C)=O)cc4s3)nc12	-	-	-	-	-	-
Cc1oc2c(CN3CCCC3)c(O)ccc2c(=O)c1-c1ccc(Br)cc1	-	-	-28	.	-	-
O=C(NNC(=O)c1ccccc1O)c1cc2ccccc2o1	-	145	-31	-	-	-
